Screens from PubChem BioAssay.
Only some compounds are listed: those with a hit (about 1.9% of all), similar ones and a draw of the others.
M4 PAM = CHRM4 positive allosteric modulation; AID 624126; CHO-K1 hM4/Gqi5, Fluo-8 calcium fluorescence, ACh EC20; 0% = ACh EC20, 100% = maximal ACh; activation, % at 3 µM; P08173; 360,000 compounds, 0.4% hits;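 active = activation above its plate's cutoff, the mean activation of sample wells plus 3 SD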
Target sequence (P08173 whole entry, looked up): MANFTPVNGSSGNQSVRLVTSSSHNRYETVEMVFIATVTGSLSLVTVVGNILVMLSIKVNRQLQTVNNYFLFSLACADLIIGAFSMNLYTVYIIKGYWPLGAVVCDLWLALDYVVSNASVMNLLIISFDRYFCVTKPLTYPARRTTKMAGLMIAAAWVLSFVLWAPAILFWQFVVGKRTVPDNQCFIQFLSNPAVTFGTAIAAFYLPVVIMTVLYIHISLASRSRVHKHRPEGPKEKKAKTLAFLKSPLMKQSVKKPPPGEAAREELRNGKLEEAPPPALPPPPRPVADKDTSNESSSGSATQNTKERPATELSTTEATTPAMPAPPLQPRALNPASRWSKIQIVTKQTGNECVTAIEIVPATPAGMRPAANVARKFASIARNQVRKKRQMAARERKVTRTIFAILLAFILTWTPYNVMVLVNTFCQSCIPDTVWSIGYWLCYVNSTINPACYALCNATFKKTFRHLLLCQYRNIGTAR
CHRM5 agonist = agonists of human muscarinic M5 receptor (CHRM5). activation, % at 3 µM. CHO-K1 hM5 cells, Fluo-8 calcium fluorescence; 0% DMSO wells, 100% maximal acetylcholine response. AID 624037. P08912. 360,000 compounds, 0.19% hits;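 active = activation above the run's mean over test compounds plus 3 SD, cut at about 23% in these data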;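 also: signal is peak over basal fluorescence ratio across the kinetic read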
M4 ag = agonists of human muscarinic M4 receptor (CHRM4); P08173; CHO-K1 hM4/Gqi5, Fluo-8 calcium fluorescence; vehicle 0%, full acetylcholine response 100%; activation, % at 3 µM; 360,000 compounds, 0.14% hits;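 active = activation above the run mean over all test wells plus 3 SD, cut at about 32% in these data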;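 also: peak over basal fluorescence ratio per well then scaled between controls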
CHRM5 antagonist = blocks acetylcholine activation of human M5 receptor; P08912; CHO-hM5 cells, Fluo-8 calcium fluorescence, ACh EC80; inhibition, % at 3 µM; 360,000 compounds, 0.59% hits;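 active = inhibition above a per-plate cutoff, the mean of that plate's test compounds plus 3 SD, cut at about 27% in these data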
CHRM5 PAM = positive allosteric modulators of human muscarinic M5 receptor | AID 624038 | CHO-K1 hM5, Fluo-8 calcium, ACh EC20 PAM; 0% = ACh EC20, 100% = ACh EC100 | 360,000 compounds, 0.3% hits | P08912 | activation, % at 3 µM;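 active = activation above the run cutoff, the mean activation of all test compounds plus 3 SD, cut at about 18% in these data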
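Replicates: One well per compound, no replicates | System: Human M5 receptor in CHO-K1 cells | Benchmarks: Low control EC20 acetylcholine (0%), high control EC100 acetylcholine (100%) | Probe or stimulus: Acetylcholine, EC20 level | Times: Fluo-8 loading 80 min at 37 °C plus 30 min room temperature | Signal: Intracellular calcium via Fluo-8 fluorescence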
M4 antag = antagonists of human muscarinic M4 receptor (CHRM4); inhibition, % at 3 µM; P08173; AID 624125; 360,000 compounds, 0.73% hits; CHO-hM4 cells, ACh EC80, Fluo-8 calcium fluorescence;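 active = inhibition above its plate's cutoff, the mean inhibition of sample wells plus 3 SD, cut at about 27% in these data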
Of the large screens only hits and unclear results are named; the others gave an inactive call.

O=C(Nc1cc(C(F)(F)F)ccc1Cl)c1cccnc1	none
O=[N+]([O-])c1cccc(C=NNC(=S)NC23CC4CC(CC(C4)C2)C3)c1	none
Fc1ccc(COc2ccc(Cl)cc2/C=N/Nc2nc(N3CCCC3)nc(N3CCCC3)n2)cc1	M4 ag 34
N#Cc1cc(C(=O)c2cc(F)ccc2O)cn(-c2nccs2)c1=O	CHRM5 agonist 62, M4 ag 96, CHRM5 antagonist 29
CCN1CCN(c2ccc(NC(=O)c3cccc(OCc4ccccc4)c3)cc2)CC1	CHRM5 antagonist 33.0
N#Cc1c(Cl)nc(N/N=C/c2ccccc2)c(Cl)c1Cl	none
Cc1cc(C=C2C(=O)CCCC2=O)c(C)n1-c1ccccc1	M4 PAM 30
Cc1cc(C(=O)Nc2cc(S(C)(=O)=O)ccc2Cl)c(C)o1	none
O=C(OCc1ccccc1F)c1ccc2c(c1)-c1ccccc1C2=O	none
CC(/C=N/NC(=O)Cn1nccc1C)=C\c1ccc(C(C)C)cc1	M4 antag 30
C/C(=N/NC(=O)c1ccncc1)c1ccc(NC(=O)c2ccc(Cl)cc2Cl)cc1	none
COc1ccc(CCNC(=O)CCN2C(=O)[C@@H]3Cc4ccccc4CN3C2=O)cc1	none
CCS(=O)c1ccccc1C(=O)OCC(=O)Nc1cccc(S(=O)(=O)N2CCCCC2)c1 (stereo not drawn)	none
Clc1ccccc1OCc1nnc(-c2ccccc2Br)o1	none
CCCC(=O)Nc1ccc(OCC(O)CNC(C)C)c(C(C)=O)c1 (stereo not drawn)	M4 antag 100
O=C1/C(=C\c2ccc(C(F)(F)F)cc2)CSc2sccc21	none
CSc1ccc(C=NNc2ccc(S(=O)(=O)Nc3ccccc3C(=O)O)cc2[N+](=O)[O-])cc1	none
COc1cccc(C2CC(c3ccc(Cl)cc3)n3nc(N)nc3N2)c1 (stereo not drawn)	none
COC(=O)c1oc2ccc(Br)cc2c1NC(=O)CCCN1C(=O)c2ccccc2C1=O	CHRM5 antagonist 29, M4 antag 98
O=C1NC(=O)C2(N1)C(=O)c1cccc3cccc2c13 (stereo not drawn)	CHRM5 agonist 36, M4 ag 161, M4 antag 29
CN(CC(=O)NCCc1ccc(S(N)(=O)=O)cc1)CC(=O)Nc1ccc(Cl)c(C(F)(F)F)c1	M4 PAM 23
CC(C)c1ccc(NS(=O)(=O)c2ccc(N3C(=O)CCC3=O)cc2)cc1	CHRM5 antagonist 27
O=c1cc2c(nn1Cc1ccc(Cl)cc1)-c1ccccc1CC2	CHRM5 PAM 30.4
CCc1ccccc1N1CC23C=CC(O2)C(C(=O)O)C3C1=O (stereo not drawn)	none
CN(CCOc1ccccc1)S(=O)(=O)c1ccccc1C#N	none
CCCCc1c(C)c2ccc(OC)c(/C(C)=N\O)c2oc1=O	none
Oc1ccc(-c2[nH]ncc2-c2cnn(-c3ccccc3)c2)c(O)c1	none
CN(Cc1nc2ccccc2n1C)S(=O)(=O)c1ccc(Cl)cc1	M4 PAM 25
Cc1ccc(-n2nnc3c(=O)n(CC(=O)OCc4ccccc4)cnc32)cc1	none
CC(=NNC(=O)c1ccncc1)c1ccc(O)cc1O	CHRM5 PAM 22.3
COC(=O)Cc1ccc(OC2(C)CCN(Cc3ccccc3)C2)cc1 (stereo not drawn)	M4 antag 63
Cc1cc2ccccc2n1CCNC(=O)c1ccc(Br)o1	CHRM5 antagonist 27
Cn1cc([N+](=O)[O-])c(C(=O)NCC(=O)O)n1	none
Cc1sc2ncnc(N/N=C/c3ccccc3O)c2c1C	M4 PAM 30
Cc1cc(OCc2cc(C(=O)N3CCN(CC4CC4)CC3)no2)cc(C)c1Cl	none
S=C(NCc1ccncc1)Nc1cccc(Cl)c1	none
O=C(c1ccc(F)cc1)N1CCCN(c2nc(-c3ccccc3)ns2)CC1	CHRM5 PAM 20
O=C(NCN1CCc2ccccc2C1)c1ccccc1	none
CCN(CC)C1CCN(C(=O)c2cc(COc3cccc4cccnc34)on2)C1 (stereo not drawn)	M4 antag 38
Cc1ccccc1C(=O)N/N=C/c1ccc(Sc2ccccn2)o1	CHRM5 PAM 24
Cc1ccc2c(C)c(C(=O)Nc3ccc(S(N)(=O)=O)cc3)oc2c1C	CHRM5 PAM 27
CCN(C(=O)c1ccc(NC(C)=O)cc1)c1ccccc1	M4 PAM 19
COC(=O)C(Cc1ccc(OC(=O)c2ccc(Cl)cc2)cc1)N1Cc2ccccc2C1=O (stereo not drawn)	CHRM5 antagonist 29.8, M4 antag 28.3
CCC(C)n1c(=O)c(C(=O)Nc2ccccc2S(N)(=O)=O)c(O)c2ccccc21 (stereo not drawn)	CHRM5 PAM 27.1
CCCn1c(=S)[nH]c2cc(C(=O)NCC3CCCO3)ccc2c1=O (stereo not drawn)	none
CCn1c(C)c(C(C)=O)c(N2CCN(c3ccc(F)cc3)CC2)nc1=S	none
O=C1C=C(O)c2cccc(O)c2C1=O	none
Cn1nc(C(=O)NCCN2CCOCC2)c2ccccc2c1=O	none
Cc1ccc(N(CC(=O)Nc2cc(C)cc(C)c2)S(=O)(=O)c2c(C)noc2C)cc1	none
CN(C)c1c(F)cc(-c2nn[nH]n2)cc1F	none
O=C(CN1CCCCCC1)N1c2ccccc2Sc2ccccc21	CHRM5 antagonist 94, M4 antag 94
Cc1ccc(-c2c(C(=O)N/N=C/c3cccs3)nnn2-c2nonc2N)cc1	none
CCn1nc(C(=O)OCc2c(C)noc2C)c2ccccc2c1=O	CHRM5 PAM 56
CN1CCCC(C#CC(O)(c2ccccc2)c2ccccc2)C1 (stereo not drawn)	CHRM5 antagonist 97.9, M4 antag 74.1
Nc1nonc1-n1nnc(C(=O)N/N=C/c2cccs2)c1-c1ccc2c(c1)OCO2	CHRM5 agonist 57, M4 ag 69
O=C(O)c1ccccc1C(=O)Nc1nc(-c2ccc3ccccc3c2)cs1	M4 PAM 24
CC(C(O)C12CC3CC(CC(C3)C1)C2)N1CCCCC1 (stereo not drawn)	M4 antag 40.4
CC(C)CN1CCN(CCCc2ccccc2)C(CCO)C1 (stereo not drawn)	none
CCC(=O)Nc1cccc2c1C(=O)N(C)C2=O	none
COc1cc(CNc2ccc3[nH]c(=O)[nH]c3c2)ccc1OCc1ccccc1	none
CCC(OC(=O)C(NC(=O)c1ccccc1)c1ccccc1)C(=O)Nc1cc(C)on1 (stereo not drawn)	none
Cc1nn2c(N)c(-c3ccccc3)cnc2c1-c1ccc(Cl)cc1	none
Cc1cc(Cl)c(S(=O)(=O)N2CC(C)OC(C)C2)cc1OCC(N)=O (stereo not drawn)	none
O=C(O)c1ccc(NC2=C/C(=N/S(=O)(=O)c3cccs3)c3ccccc3C2=O)cc1	none
CCN1CCN(c2nn3c(=O)c4ccccc4nc3c3ccccc23)CC1	none
CCOC(=O)Sc1nc2ncncc2[nH]1	none
COc1ccc(C(=O)C=Cc2ccc3c(c2)OCO3)cc1OC	none
COc1ccc(Cc2nnc(SCC(=O)Nc3ccc(C)cc3)n(N)c2=O)cc1	CHRM5 antagonist 101.1
Cc1ccc(F)cc1NC(=O)CCc1c(C)[nH]c(=O)c(C#N)c1C	none
